Drawing on ChEMBL document CHEMBL1135904, “Toward an optimal joint recognition of the S1' subsites of endothelin converting enzyme-1 (ECE-1), angiotensin converting enzyme (ACE), and neutral endopeptidase (NEP)” (J Med Chem, 2002), this text covers IC50 and Ki for 8 compounds.

The target in assay [1] is T1, Neprilysin (Oryctolagus cuniculus, UniProt P08049).
T1 sequence (P08049 whole entry): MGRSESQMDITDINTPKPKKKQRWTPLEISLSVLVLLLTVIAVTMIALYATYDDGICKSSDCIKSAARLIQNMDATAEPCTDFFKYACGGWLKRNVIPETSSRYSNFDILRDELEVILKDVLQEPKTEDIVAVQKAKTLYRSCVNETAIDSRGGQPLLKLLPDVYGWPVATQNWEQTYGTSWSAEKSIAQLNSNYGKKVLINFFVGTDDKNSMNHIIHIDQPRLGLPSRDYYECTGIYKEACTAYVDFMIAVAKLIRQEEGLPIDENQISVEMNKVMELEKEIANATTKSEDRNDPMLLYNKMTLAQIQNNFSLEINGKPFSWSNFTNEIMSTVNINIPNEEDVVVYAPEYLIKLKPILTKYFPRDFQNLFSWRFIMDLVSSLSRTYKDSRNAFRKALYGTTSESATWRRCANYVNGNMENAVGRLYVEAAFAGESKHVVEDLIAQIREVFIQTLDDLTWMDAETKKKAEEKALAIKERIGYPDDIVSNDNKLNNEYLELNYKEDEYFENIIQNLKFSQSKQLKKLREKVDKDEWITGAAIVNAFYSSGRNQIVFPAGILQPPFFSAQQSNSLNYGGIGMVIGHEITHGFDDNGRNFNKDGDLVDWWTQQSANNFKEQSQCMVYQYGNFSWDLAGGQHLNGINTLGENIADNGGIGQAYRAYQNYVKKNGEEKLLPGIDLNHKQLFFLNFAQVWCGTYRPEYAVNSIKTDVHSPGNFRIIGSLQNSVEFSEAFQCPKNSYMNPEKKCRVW
The experiment in a line: (§1) Inhibition of neutral endopeptidase (NEP). In outline: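 NEP purified from rabbit kidney (final 250 ng/mL) preincubated 10 min at 37 °C with or without increasing inhibitor concentrations in 50 mM Tris-HCl pH 7.4. Substrate Dansyl-Gly-(p-NO2)Phe-β-Ala (DGPA; Km 37 μM) added to 50 μM final. Reaction stopped after 1 h with DMSO. Fluorescence read at ex 340/em 530 nm.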

For assay [2], the target named is T2, Endothelin-converting enzyme 1 (Homo sapiens, UniProt P42892).
T2 sequence (P42892 whole entry): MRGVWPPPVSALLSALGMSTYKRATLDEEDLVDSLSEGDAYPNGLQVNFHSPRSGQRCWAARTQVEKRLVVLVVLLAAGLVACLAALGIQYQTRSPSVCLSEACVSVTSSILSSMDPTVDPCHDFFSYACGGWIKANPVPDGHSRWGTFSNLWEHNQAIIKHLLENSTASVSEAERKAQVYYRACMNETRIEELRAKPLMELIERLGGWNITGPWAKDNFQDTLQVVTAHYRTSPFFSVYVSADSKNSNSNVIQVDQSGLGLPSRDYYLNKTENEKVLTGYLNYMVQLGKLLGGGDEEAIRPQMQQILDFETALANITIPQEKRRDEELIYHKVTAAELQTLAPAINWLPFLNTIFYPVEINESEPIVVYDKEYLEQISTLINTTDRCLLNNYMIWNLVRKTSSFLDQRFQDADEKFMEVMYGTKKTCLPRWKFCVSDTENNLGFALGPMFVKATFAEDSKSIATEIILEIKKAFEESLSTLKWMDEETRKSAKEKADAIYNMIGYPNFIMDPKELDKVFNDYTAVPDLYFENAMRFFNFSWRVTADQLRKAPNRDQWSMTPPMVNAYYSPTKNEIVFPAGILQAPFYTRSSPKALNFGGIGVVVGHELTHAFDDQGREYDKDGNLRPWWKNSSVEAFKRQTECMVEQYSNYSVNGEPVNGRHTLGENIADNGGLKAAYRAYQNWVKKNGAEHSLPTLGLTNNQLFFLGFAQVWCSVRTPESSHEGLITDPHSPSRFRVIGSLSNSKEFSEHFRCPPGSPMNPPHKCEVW
The assay can be described thus: Inhibition activity towards human recombinant Endothelin-converting enzyme 1 (hECE-1c) expressed in Cos-7 cells. The class given is cell-based. In outline:
(§2)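 Recombinant human ECE-1c from Cos-7 cells, 4 µg total protein per well, preincubated 10 min at 37 °C in 50 mM tris-maleate pH 6-8 with or without rising inhibitor concentrations. Reaction started with 20 µM (Pya21-(p-NO2)Phe22)bigET(19-35) (Km 20 µM), run 1 h at 37 °C, stopped by cooling. Fluorescence read at ex 340/em 400 nm.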

Assay [3] has as its target T1, Neprilysin. The assay can be described thus: Inhibition of neutral endopeptidase (NEP) isolated from rabbit kidney. The method in brief: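 Rabbit kidney NEP purified to homogeneity, final 250 ng/mL, preincubated 10 min at 37 °C with or without rising inhibitor concentrations in 50 mM Tris-HCl pH 7.4. Then 50 µM DGPA (Dansyl-Gly-(p-NO2)Phe-β-Ala; Km 37 µM) added for 1 h. Stopped with DMSO. Fluorescence read at ex 340/em 530 nm.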

Assay [4] concerns the target T3, Angiotensin-converting enzyme (Rattus norvegicus, UniProt P47820).
T3 sequence (P47820 whole entry): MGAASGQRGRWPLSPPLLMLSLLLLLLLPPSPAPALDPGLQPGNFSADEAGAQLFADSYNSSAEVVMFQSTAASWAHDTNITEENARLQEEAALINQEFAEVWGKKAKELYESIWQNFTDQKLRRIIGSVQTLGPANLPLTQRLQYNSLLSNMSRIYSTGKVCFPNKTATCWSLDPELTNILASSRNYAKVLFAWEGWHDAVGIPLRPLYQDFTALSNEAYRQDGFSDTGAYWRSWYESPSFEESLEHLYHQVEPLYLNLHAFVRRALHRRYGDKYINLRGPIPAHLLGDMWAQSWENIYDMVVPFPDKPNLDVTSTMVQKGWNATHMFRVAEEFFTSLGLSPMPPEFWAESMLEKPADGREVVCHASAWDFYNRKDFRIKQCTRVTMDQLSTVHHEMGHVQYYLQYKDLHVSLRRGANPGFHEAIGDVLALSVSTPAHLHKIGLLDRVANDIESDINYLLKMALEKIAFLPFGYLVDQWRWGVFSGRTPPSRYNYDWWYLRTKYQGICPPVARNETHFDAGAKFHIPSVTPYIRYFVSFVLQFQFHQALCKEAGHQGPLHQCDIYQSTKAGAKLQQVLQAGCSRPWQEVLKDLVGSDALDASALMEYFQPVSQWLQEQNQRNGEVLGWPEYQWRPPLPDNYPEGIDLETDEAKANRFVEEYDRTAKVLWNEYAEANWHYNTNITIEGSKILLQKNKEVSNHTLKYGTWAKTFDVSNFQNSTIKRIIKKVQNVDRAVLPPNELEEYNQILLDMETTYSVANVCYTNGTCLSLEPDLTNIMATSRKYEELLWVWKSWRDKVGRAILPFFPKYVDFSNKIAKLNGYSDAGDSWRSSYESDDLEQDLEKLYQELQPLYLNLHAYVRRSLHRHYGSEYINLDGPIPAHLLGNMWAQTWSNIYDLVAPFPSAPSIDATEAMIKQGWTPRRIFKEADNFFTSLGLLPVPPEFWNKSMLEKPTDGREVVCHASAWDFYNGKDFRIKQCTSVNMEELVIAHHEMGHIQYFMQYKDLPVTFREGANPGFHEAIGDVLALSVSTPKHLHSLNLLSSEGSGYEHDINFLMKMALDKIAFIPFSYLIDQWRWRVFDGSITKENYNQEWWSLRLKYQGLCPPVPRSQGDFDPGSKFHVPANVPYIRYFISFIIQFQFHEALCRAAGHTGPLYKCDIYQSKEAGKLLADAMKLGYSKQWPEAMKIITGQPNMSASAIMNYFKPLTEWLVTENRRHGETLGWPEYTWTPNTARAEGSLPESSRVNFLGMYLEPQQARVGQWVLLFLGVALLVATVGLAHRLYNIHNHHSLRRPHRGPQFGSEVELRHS
The assay can be described thus: Inhibition of Angiotensin I converting enzyme (ACE) purified from rat testis. In outline: (§3)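 ACE purified from rat testis, final 0.02 pmol/100 µL, preincubated 10 min at 37 °C with or without various inhibitor concentrations in 50 mM Tris/HCl/NaCl 1% pH 7.4. Then 50 µM N-Cbz-Phe-His-Leu (Km 50 µM) added for 30 min. Stopped with 2 N NaOH and diluted with water. Released His-Leu measured fluorometrically.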

In assay [5] the target is T3, Angiotensin-converting enzyme. The assay can be described thus: Inhibition of Angiotensin I converting enzyme (ACE). In outline: as §3
In assay [6] the target is T1, Neprilysin. The description is as §1. The method in brief: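 NEP purified from rabbit kidney (final 250 ng/mL) preincubated 10 min at 37 °C with or without increasing inhibitor concentrations in 50 mM Tris-HCl pH 7.4. Reaction stopped after 1 h with DMSO.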
This is another data set of the same source.

In assay [7] the target is T2, Endothelin-converting enzyme 1. The experiment in a line: (§4) Inhibition of Endothelin-converting enzyme 1 (ECE). In outline:
as §2

For assay [8] the target is unchanged. The assay is described as §4. The source holds these as a separate data set.
The target of assay [9] is T3, Angiotensin-converting enzyme. The assay can be described thus: Inhibition of Angiotensin I converting enzyme ACE). The method in brief: as §3

The term IC50 denotes the midpoint of a concentration-inhibition curve. The low end stands for greater potency, the high end for weaker potency. `O=C(O)[C@H](Cc1ccc2c(c1)oc1ccccc12)NCP(=O)(O)O` yielded a 50% inhibitory concentration (IC50) on Neprilysin [1] of 2300 nM.

As usually defined, the Ki is a measure of affinity in units of concentration, obtained from inhibition or displacement. In the case of `O=C(O)[C@H](Cc1c[nH]c2ccccc12)NC(=O)[C@@H](CS)[C@H]1CCc2ccccc21`, the Ki was found to be 290 nM in [2], 2.1 nM at Neprilysin [3] and 10 nM in assay [4].

Regarding `O=P(O)(O)C(CCc1cccc2ccccc12)N[C@@H](Cc1ccc(-c2ccccc2)cc1)c1nnn[nH]1` (stereo partly drawn), the Ki in assay [5] was > 10000 nM; at Neprilysin [6], 2.2 nM; in assay [7], 10.8 nM.

As for `O=C1N[C@H](C(=O)O)CCCCCCc2cccc(c2)CC1CS` (stereo partly drawn), the IC50 in [8] stood at 620 nM; at Neprilysin [1] it was 4 nM; in assay [9], 175 nM.

Turning to `O=C(O)C(Cc1c[nH]c2ccccc12)NC(=O)C(CS)C(c1ccccc1)c1ccccc1` (stereo not drawn), the Ki in assay [5] was 250 nM; at Neprilysin [6], 140 nM; in assay [7] it was > 10000 nM.

`CS(=O)(=O)N[C@@H](CCCCN)C(=O)N[C@@H](Cc1ccccc1)P(=O)(O)CC1(C(=O)N[C@@H](Cc2c[nH]c3ccccc23)C(=O)O)CCCC1` registered an IC50 against Neprilysin [1] of 90 nM.

Take `C[C@H](CS)C(=O)N1CCC[C@H]1C(=O)O` [CAPTOPRIL]: the values for the Ki (at Neprilysin [6]; in assay [7]) were > 1000 nM and > 10000 nM, respectively.

In the case of `O=C(O)CNC(=O)C(CS)Cc1ccccc1` (stereo not drawn) [THIORPHAN], the inhibition constant Ki in assay [5] was > 100 nM; in assay [7], > 10000 nM.
